Calls of active or inactive are those of the source. The rule behind the calls is not given here.
Columns and labels:
[1] = Cmax in C57BL/6 mouse plasma at 3 mg/kg, iv by LC-MS/MS analysis; type: ADME, organism-based; design: route intravenous, dose 3 mg/kg
SH-SY5Y [2] = experiment: Neuroprotective activity against oxygen glucose deprivation/reperfusion-induced cell death in human SH-SY5Y cells assessed as cell viability at 1 to 30 uM […] by CCK8 assay relative to control; type: functional; conditions: dose 1-30 µM
[3] = Half life in C57BL/6 mouse plasma at 100 mg/kg, IG by LC-MS/MS analysis; type: ADME, organism-based; conditions: po
[4] = AUC (0 to t) in C57BL/6 mouse plasma at 10 mg/kg, IG by LC-MS/MS analysis; type: ADME, organism-based; design: dose 10 mg/kg; conditions: po
[5] = AUC (0 to infinitive) in C57BL/6 mouse plasma at 1 mg/kg, iv by LC-MS/MS analysis; type: ADME, organism-based; design: time infinity, route intravenous, dose 1 mg/kg
[6] = Cmax in C57BL/6 mouse plasma at 100 mg/kg, IG by LC-MS/MS analysis; type: ADME, organism-based; design: route […], dose 100 mg/kg; conditions: po
[7] = AUC (0 to infinitive) in C57BL/6 mouse plasma at 0.3 mg/kg, iv by LC-MS/MS analysis; type: ADME, organism-based; design: time infinity, route intravenous, dose 0.3 mg/kg
Phospholipase A2 [8] = target: T1, Phospholipase A2 (Homo sapiens, UniProt P04054); experiment: Inhibition of PLA2 (unknown origin) using soybean phosphatidylcholine as substrate at 3 uM preincubated for 30 mins followed incubated for 60 mins after substrate addition by microplate reader relative to control
Summary of the method: (§1)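 PLA2 (4 μg/L in PBS) was preincubated 30 min at 37 °C with inhibitor in 125 mM Tris. Substrate was then added for 60 min: soybean phosphatidylcholine with Tris, CaCl₂, sodium deoxycholate and 0.5% Triton X-100. Liberated free fatty acids were quantified colorimetrically at OD550. Results are % inhibition versus enzyme without inhibitor, n = 3.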

[9] = target: T2, Transient receptor potential cation channel subfamily M member 2 (Homo sapiens, UniProt O94759); experiment: Inhibition of human TRPM2 expressed in HEK293T cells assessed as blocked of ADPR-activated current by whole cell patch clamp electrophysiology; type: cell-based
[10] = MRT in C57BL/6 mouse plasma at 10 mg/kg, IG by LC-MS/MS analysis; type: ADME, organism-based; conditions: po
[11] = AUC (0 to infinitive) in C57BL/6 mouse plasma at 3 mg/kg, iv by LC-MS/MS analysis; type: ADME, organism-based; design: time infinity, route intravenous, dose 3 mg/kg
[12] = Tmax in C57BL/6 mouse plasma at 0.3 mg/kg, iv by LC-MS/MS analysis; type: ADME, organism-based
Mus musculus [13] = experiment: Neuroprotective activity in mouse model of transient middle cerebral artery occlusion-induced cerebral ischemia-reperfusion injury assessed as reduction neurological score at 0.3 mg/kg, iv treated for 3 hrs after onset of reperfusion by TTC staining based assay relative to control; type: functional, organism-based
[14] = MRT in C57BL/6 mouse plasma at 1 mg/kg, iv by LC-MS/MS analysis; type: ADME, organism-based
Mus musculus [15] = experiment: Neuroprotective activity in mouse model of transient middle cerebral artery occlusion-induced cerebral ischemia-reperfusion injury assessed as reduction in infarct volume at 1 mg/kg, iv treated for 3 hrs after onset of reperfusion by TTC staining based assay (reference value: 52 +/- 1.7%); type: functional; design: scale not given: the % may be the effect or the level left
[16] = target: Transient receptor potential cation channel subfamily M member 8 (Homo sapiens, UniProt Q7Z2W7); experiment: Inhibition of human TRPM8 expressed in HEK293T cells assessed as blocked of menthol-activated current at 10 uM by whole cell patch clamp electrophysiology relative to control; type: cell-based
Summary of the method: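 Whole-cell patch clamp was run at room temperature on HEK293T cells transiently cotransfected with human TRPM8 plus GFP, 24–48 h before recording. ECS was 145 NaCl, 5.6 KCl, 2 MgCl₂, 1.2 CaCl₂, 10 HEPES, pH 7.2. Current was activated with 1 mM menthol, and compound was perfused at least 60 s after it stabilized. Inhibition was calculated relative to stable agonist current minus residual current; n = 3–6.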

[17] = Half life in C57BL/6 mouse plasma at 1 mg/kg, iv by LC-MS/MS analysis; type: ADME, organism-based
SH-SY5Y [18] = experiment: Cytotoxicity against human SH-SY5Y cells assessed as toxicity at 30 uM incubated for 24 hrs by CCK-8 assay; type: cell-based
Summary of the method: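 SH-SY5Y cells were seeded at 2 × 10⁴ per well and grown 12 h at 37 °C. They were then treated with compound (1–30 μM) under normoxic, normal-glucose conditions for 24 h. CCK-8 (10%) was added for 2 h at 37 °C and OD450 read. Viability was taken relative to untreated control after blank subtraction, with three replicate wells.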

[19] = Half life in C57BL/6 mouse plasma at 3 mg/kg, iv by LC-MS/MS analysis; type: ADME, organism-based
[20] = Half life in C57BL/6 mouse plasma at 10 mg/kg, IG by LC-MS/MS analysis; type: ADME, organism-based; conditions: po
[21] = MRT in C57BL/6 mouse plasma at 0.3 mg/kg, iv by LC-MS/MS analysis; type: ADME, organism-based
Mus musculus [22] = experiment: Neuroprotective activity in mouse model of transient middle cerebral artery occlusion-induced cerebral ischemia-reperfusion injury assessed as reduction neurological score at 3 mg/kg, iv treated for 3 hrs after onset of reperfusion by TTC staining based assay (reference value: 2.4 +/- 0.5); type: functional
[23] = AUC (0 to t) in C57BL/6 mouse plasma at 1 mg/kg, iv by LC-MS/MS analysis; type: ADME, organism-based; design: dose 1 mg/kg
Mus musculus [24] = experiment: Neuroprotective activity in mouse model of transient middle cerebral artery occlusion-induced cerebral ischemia-reperfusion injury assessed as reduction in infarct volume at 3 mg/kg, iv treated for 3 hrs after onset of reperfusion by TTC staining based assay (reference value: 57.6 +/- 4.9%); type: functional; design: scale not given: the % may be the effect or the level left
[25] = AUC (0 to t) in C57BL/6 mouse plasma at 0.3 mg/kg, iv by LC-MS/MS analysis; type: ADME, organism-based; design: dose 0.3 mg/kg
[26] = Cmax in C57BL/6 mouse plasma at 0.3 mg/kg, iv by LC-MS/MS analysis; type: ADME, organism-based; design: route intravenous, dose 0.3 mg/kg
[27] = target: T2, Transient receptor potential cation channel subfamily M member 2; experiment: Inhibition of human TRPM2 expressed in HEK293T cells assessed as suppression of H2O2-induced calcium flux at 1 uM measured after 30 mins by Fluo-3/AM assay; type: cell-based
SH-SY5Y [28] = experiment: Neuroprotective activity against oxygen glucose deprivation/reperfusion-induced cell death in human SH-SY5Y cells assessed as cell viability at 0.3 uM […] for 12 hrs by CCK8 assay relative to control; type: functional; conditions: read-out: Activity
[29] = Tmax in C57BL/6 mouse plasma at 10 mg/kg, IG by LC-MS/MS analysis; type: ADME, organism-based; conditions: po
[30] = Clearance in C57BL/6 mouse plasma at 1 mg/kg, iv by LC-MS/MS analysis; type: ADME, organism-based
Phospholipase A2 [31] = target: T1, Phospholipase A2; experiment: Inhibition of PLA2 (unknown origin) using soybean phosphatidylcholine as substrate at 10 uM preincubated for 30 mins followed incubated for 60 mins after substrate addition by microplate reader relative to control; summary of the method: as §1
[32] = Cmax in C57BL/6 mouse plasma at 10 mg/kg, IG by LC-MS/MS analysis; type: ADME, organism-based; design: route […], dose 10 mg/kg; conditions: po
[33] = Oral bioavailability in C57BL/6 mouse plasma at 1 mg/kg, IG by LC-MS/MS analysis; type: ADME, organism-based
[34] = Tmax in C57BL/6 mouse plasma at 1 mg/kg, iv by LC-MS/MS analysis; type: ADME, organism-based

T2 sequence (O94759 whole entry): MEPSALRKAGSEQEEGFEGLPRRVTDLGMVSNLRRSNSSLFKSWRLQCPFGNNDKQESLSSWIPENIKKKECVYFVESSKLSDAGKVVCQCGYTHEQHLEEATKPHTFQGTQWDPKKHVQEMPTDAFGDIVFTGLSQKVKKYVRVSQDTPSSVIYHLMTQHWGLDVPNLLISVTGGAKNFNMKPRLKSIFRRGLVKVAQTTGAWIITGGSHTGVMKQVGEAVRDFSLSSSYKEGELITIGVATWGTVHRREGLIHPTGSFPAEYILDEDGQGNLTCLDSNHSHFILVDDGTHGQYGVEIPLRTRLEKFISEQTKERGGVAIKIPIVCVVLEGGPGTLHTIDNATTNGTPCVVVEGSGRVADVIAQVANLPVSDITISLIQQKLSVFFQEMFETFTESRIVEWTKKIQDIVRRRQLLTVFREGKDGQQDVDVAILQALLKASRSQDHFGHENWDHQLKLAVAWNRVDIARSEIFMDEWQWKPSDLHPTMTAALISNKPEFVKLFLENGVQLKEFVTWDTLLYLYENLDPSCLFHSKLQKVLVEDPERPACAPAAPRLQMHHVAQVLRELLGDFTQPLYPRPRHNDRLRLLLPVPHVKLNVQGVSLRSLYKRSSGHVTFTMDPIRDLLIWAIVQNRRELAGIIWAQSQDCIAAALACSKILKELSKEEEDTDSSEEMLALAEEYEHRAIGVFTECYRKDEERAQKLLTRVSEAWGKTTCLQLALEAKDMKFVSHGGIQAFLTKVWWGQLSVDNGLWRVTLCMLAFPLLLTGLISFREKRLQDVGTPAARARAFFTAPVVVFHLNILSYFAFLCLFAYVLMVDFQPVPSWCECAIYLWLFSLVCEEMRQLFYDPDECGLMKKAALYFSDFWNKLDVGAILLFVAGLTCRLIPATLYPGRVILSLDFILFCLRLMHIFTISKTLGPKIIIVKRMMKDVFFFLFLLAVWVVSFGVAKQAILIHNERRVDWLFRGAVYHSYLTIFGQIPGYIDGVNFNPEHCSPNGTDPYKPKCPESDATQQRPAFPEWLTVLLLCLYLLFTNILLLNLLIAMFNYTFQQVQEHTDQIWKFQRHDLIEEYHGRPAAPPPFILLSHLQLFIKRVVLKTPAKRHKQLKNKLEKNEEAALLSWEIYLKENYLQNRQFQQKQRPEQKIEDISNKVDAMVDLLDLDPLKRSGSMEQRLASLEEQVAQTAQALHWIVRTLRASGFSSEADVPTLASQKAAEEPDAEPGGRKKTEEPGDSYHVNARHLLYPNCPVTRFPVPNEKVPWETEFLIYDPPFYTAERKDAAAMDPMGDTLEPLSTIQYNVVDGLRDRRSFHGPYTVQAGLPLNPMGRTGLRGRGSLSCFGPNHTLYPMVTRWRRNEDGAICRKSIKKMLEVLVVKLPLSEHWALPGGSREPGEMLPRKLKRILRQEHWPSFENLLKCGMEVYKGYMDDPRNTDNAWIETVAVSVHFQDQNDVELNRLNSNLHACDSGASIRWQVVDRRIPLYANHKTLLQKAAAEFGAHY
T1 sequence (P04054 23-148 limits assumed): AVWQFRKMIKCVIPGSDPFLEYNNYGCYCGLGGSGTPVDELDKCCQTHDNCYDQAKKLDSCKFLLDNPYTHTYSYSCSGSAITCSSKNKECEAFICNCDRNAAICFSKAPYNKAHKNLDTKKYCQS
Chain of Transient receptor potential cation channel subfamily M member 8 (Q7Z2W7 whole entry, looked up, the tested form may be a part): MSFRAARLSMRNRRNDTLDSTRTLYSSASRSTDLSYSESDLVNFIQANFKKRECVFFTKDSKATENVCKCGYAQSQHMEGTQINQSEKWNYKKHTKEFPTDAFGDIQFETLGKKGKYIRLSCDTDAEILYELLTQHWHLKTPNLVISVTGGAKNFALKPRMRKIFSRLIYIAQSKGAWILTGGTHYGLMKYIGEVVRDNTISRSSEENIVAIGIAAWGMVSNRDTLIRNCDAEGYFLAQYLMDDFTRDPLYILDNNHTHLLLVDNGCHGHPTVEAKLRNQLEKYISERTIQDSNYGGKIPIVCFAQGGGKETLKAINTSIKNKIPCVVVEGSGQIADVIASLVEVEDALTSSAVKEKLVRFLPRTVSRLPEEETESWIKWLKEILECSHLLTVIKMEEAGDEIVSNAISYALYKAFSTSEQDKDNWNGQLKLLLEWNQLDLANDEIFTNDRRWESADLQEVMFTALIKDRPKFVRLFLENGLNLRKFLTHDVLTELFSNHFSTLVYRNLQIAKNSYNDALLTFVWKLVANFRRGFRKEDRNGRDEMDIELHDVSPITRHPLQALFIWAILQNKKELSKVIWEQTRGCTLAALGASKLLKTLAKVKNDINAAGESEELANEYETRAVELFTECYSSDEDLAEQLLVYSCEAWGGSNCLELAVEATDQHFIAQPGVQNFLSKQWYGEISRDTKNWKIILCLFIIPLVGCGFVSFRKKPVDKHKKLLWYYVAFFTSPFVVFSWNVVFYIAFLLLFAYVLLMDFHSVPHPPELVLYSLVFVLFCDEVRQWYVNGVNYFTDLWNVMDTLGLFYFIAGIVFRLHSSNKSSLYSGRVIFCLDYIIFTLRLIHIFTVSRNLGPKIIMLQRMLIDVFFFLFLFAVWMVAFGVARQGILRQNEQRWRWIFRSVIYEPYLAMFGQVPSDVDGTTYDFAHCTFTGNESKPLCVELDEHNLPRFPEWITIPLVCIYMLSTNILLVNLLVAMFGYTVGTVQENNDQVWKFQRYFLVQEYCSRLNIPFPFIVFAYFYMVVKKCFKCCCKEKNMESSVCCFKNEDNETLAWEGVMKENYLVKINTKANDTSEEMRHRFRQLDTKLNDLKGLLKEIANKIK

O=C(/C=C/c1ccc(-c2cccc(C(F)(F)F)c2)cc1)Nc1ccccc1C(=O)O
Cmax [1]: 24300 ng/mL | Activity (SH-SY5Y [2]): 80% | half-life [3]: 217 min | AUC(0-t) [4]: 157 µg·h/mL | AUC(0-inf) [5]: 18900 ng·h/mL | Cmax [6]: 168 µg/mL | AUC(0-inf) [7]: 5450 ng·h/mL | inhibition (Phospholipase A2 [8]): 7.8% | IC50 [9]: 788 nM | MRT [10]: 2.25 h | AUC(0-inf) [11]: 40900 ng·h/mL | Tmax [12]: 4.8 min | Activity (Mus musculus [13]): inactive | MRT [14]: 1.7 h | Activity (Mus musculus [15]): 38.5% | inhibition [16]: 22.6% | half-life [17]: 102 min | Activity (SH-SY5Y [18]): < 10% | half-life [19]: 80.4 min | half-life [20]: 85.2 min | MRT [21]: 1.19 h | Activity (Mus musculus [22]): 1.8 | AUC(0-t) [23]: 18500 ng·h/mL | Activity (Mus musculus [24]): 38.9% | AUC(0-t) [25]: 5200 ng·h/mL | Cmax [26]: 5070 ng/mL | inhibition [27]: > 45% | viability at 0.3 µM (SH-SY5Y [28]): 68.7% | Tmax [29]: 30 min | clearance [30]: 0.882 mL/min/kg | inhibition (Phospholipase A2 [31]): 14.8% | Cmax [32]: 58.4 µg/mL | bioavailability [33]: 84.8% | Tmax [34]: 4.8 min

Source: ChEMBL document CHEMBL4834416, “The Discovery of Novel ACA Derivatives as Specific TRPM2 Inhibitors that Reduce Ischemic Injury Both In Vitro and In Vivo” (J Med Chem, 2021)
